Results published in ChEMBL document CHEMBL1149086, “Antimalarial and antitumor evaluation of novel C-10 non-acetal dimers of 10beta-(2-hydroxyethyl)deoxoartemisinin” (J Med Chem, 2004).

Experiments:
CCRF-CEM [1] = assay: Concentration required to achieve total growth inhibition against leukemia CCRF-CEM cell line; format: functional; conditions: Homo sapiens
COLO 205 [2] = assay: inhibition against colon COLO 205 cancer cell line; format: functional; conditions: Homo sapiens
CCRF-CEM [3] = assay: inhibition against leukemia CCRF-CEM cell line; format: functional; conditions: Homo sapiens
COLO 205 [4] = assay: Concentration of the drug required to achieve 50% cytotoxicity against colon COLO 205 cancer cell line; format: functional; conditions: Homo sapiens, read-out: LC50 (the source's name)
COLO 205 [5] = assay: Concentration required to achieve total growth inhibition against colon COLO 205 cancer cell line; format: functional; conditions: Homo sapiens
HCT-15 [6] = assay: Concentration required to achieve total growth inhibition against colon HCT-15 cancer cell line; format: functional; conditions: Homo sapiens
HCT-15 [7] = assay: Concentration of the drug required to achieve 50% cytotoxicity against colon HCT-15 cancer cell line; format: functional; conditions: Homo sapiens, read-out: LC50 (the source's name)
HCT-116 [8] = assay: Concentration required to achieve total growth inhibition against colon HCT116 cancer cell line; format: functional; conditions: Homo sapiens
HCT-15 [9] = assay: inhibition against colon HCT-15 cancer cell line; format: functional; conditions: Homo sapiens
HL-60 [10] = assay: inhibition against leukemia HL-60(TB) cell line; format: functional; conditions: Homo sapiens
HL-60 [11] = assay: Concentration of the drug required to achieve 50% cytotoxicity against leukemia HL-60(TB) cell line; format: functional; conditions: Homo sapiens, read-out: LC50 (the source's name)
HL-60 [12] = assay: Concentration required to achieve total growth inhibition against leukemia HL-60(TB) cell line; format: functional; conditions: Homo sapiens
HCT-116 [13] = assay: Concentration of the drug required to achieve 50% cytotoxicity against colon HCT116 cancer cell line; format: functional; conditions: Homo sapiens, read-out: LC50 (the source's name)
HCC 2998 [14] = assay: Concentration required to achieve total growth inhibition against colon HCC2998 cancer cell line; format: functional; conditions: Homo sapiens
HCC 2998 [15] = assay: inhibition against colon HCC2998 cancer cell line; format: functional; conditions: Homo sapiens
HCC 2998 [16] = assay: Concentration of the drug required to achieve 50% cytotoxicity against colon HCC2998 cancer cell line; format: functional; conditions: Homo sapiens, read-out: LC50 (the source's name)
HT-29 [17] = assay: Concentration of the drug required to achieve 50% cytotoxicity against colon HT-29 cancer cell line; format: functional; conditions: Homo sapiens, read-out: LC50 (the source's name)
HT-29 [18] = assay: inhibition against colon HT-29 cancer cell line; format: functional; conditions: Homo sapiens
HT-29 [19] = assay: Concentration required to achieve total growth inhibition against colon HT-29 cancer cell line; format: functional; conditions: Homo sapiens
K562 [20] = assay: Concentration of the drug required to achieve 50% cytotoxicity against leukemia K-562 cell line; format: functional; conditions: Homo sapiens, read-out: LC50 (the source's name)
Jurkat [21] = assay: Tested for apoptosis in jurkat cells at a concentration of 0 uM of the compound; format: functional, Homo sapiens
Outline: (§1)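 Jurkat cells (1 × 10⁶ cells mL⁻¹; >98% viable, <2% background apoptosis) incubated 24 h at 37 °C with compound (0–100 μM range, in DMSO). Nuclei stained with propidium iodide (50 μM) in HBSS with 0.1% Triton-X for 10 min at 37 °C. Apoptotic nuclei measured by flow cytometry. Mean ± SD of triplicate incubations in one experiment; Kruskal–Wallis test against DMSO control.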

Jurkat [22] = assay: Tested for apoptosis in jurkat cells at a concentration of 0.1 uM of the compound; format: functional, Homo sapiens; outline: as §1
Jurkat [23] = assay: Tested for apoptosis in jurkat cells at a concentration of 0.3 uM of the compound; format: functional, Homo sapiens
Outline: (§2)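 Jurkat cells (>98% viable, <2% background apoptosis) at 1 × 10⁶ cells/mL were exposed to 0–100 μM drug (DMSO) for 24 h at 37 °C in 5% CO₂. Nuclei were stained with 50 μM propidium iodide and 0.1% Triton-X in HBSS for 10 min at 37 °C, then scored as apoptotic by flow cytometry. Triplicate incubations in one experiment, mean ± SD; Kruskal–Wallis test versus DMSO control.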

Jurkat [24] = assay: Tested for apoptosis in jurkat cells at a concentration of 1 uM of the compound; format: functional, Homo sapiens; outline: as §2
Jurkat [25] = assay: Tested for apoptosis in jurkat cells at a concentration of 10 uM of the compound; format: functional, Homo sapiens; outline: as §2
Jurkat [26] = assay: Tested for apoptosis in jurkat cells at a concentration of 100 uM of the compound; format: functional, Homo sapiens; outline: as §2
Jurkat [27] = assay: Tested for apoptosis in jurkat cells at a concentration of 3 uM of the compound; format: functional, Homo sapiens; outline: as §2
Jurkat [28] = assay: Tested for apoptosis in jurkat cells at a concentration of 30 uM of the compound; format: functional, Homo sapiens; outline: as §2
Jurkat [29] = assay: Inhibitory concentration against jurkat cells; format: functional, cell-based; conditions: Homo sapiens
Outline: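 HL60 (2.5 × 10⁴/well) or Jurkat (1 × 10⁵/well) in RPMI-1640 with 10% FBS and 1% L-glutamine, 5% CO2, 37 °C. Exposed to 10⁻¹⁰–10⁻⁴ M for 72 h, final DMSO below 0.5% v/v. [3H]-thymidine (0.5 μCi) added for the final 24 h. Incorporation counted by β-scintillation.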

KM12 [30] = assay: Concentration required to achieve total growth inhibition against colon KM12 cancer cell line; format: functional; conditions: Homo sapiens
K562 [31] = assay: Concentration required to achieve total growth inhibition against leukemia K-562 cell line; format: functional; conditions: Homo sapiens
KM12 [32] = assay: inhibition against colon KM12 cancer cell line; format: functional; conditions: Homo sapiens
KM12 [33] = assay: Concentration of the drug required to achieve 50% cytotoxicity against colon KM12 cancer cell line; format: functional; conditions: Homo sapiens, read-out: LC50 (the source's name)
MOLT-4 = assay: inhibition against leukemia MOLT-4 cell line; format: functional; conditions: Homo sapiens
LOX IMVI [34] = assay: inhibition against melanoma LOX IMVI cell line; format: functional; conditions: Homo sapiens
LOX IMVI [35] = assay: Concentration of the drug required to achieve 50% cytotoxicity against melanoma LOX IMVI cell line; format: cell-based; conditions: human

In the case of `C[C@H]1[C@@H](CCOP(=O)(OCC[C@H]2O[C@@H]3OC4(C)CC[C@H]5[C@H](C)CC[C@@H]([C@H]2C)[C@@]35OO4)Oc2ccccc2)O[C@@H]2OC3(C)CC[C@H]4[C@H](C)CC[C@@H]1[C@@]24OO3` (single isomer, unassigned), the TGI (CCRF-CEM [1]) is reported as 56 µM, the GI50 (COLO 205 [2]) is reported as < 0.01 µM and the GI50 (CCRF-CEM [3]) is reported as 0.0259 µM. The CC50 (COLO 205 [4]) was > 100 µM, the TGI (COLO 205 [5]) was 0.17 µM and the TGI (HCT-15 [6]) was > 100 µM. For the same compound, the CC50 (HCT-15 [7]) was > 100 µM, the TGI (HCT-116 [8]) was > 100 µM and the GI50 (HCT-15 [9]) was < 0.01 µM. For the same compound, the GI50 (HL-60 [10]) was 0.0115 µM, the CC50 (HL-60 [11]) was > 100 µM and the TGI (HL-60 [12]) was 2.23 µM. For the same compound, the CC50 (HCT-116 [13]) was > 100 µM, the TGI (HCC 2998 [14]) was 2.85 µM and the GI50 (HCC 2998 [15]) was 0.0648 µM. For the same compound, the CC50 (HCC 2998 [16]) was > 100 µM, the CC50 (HT-29 [17]) was > 100 µM and the GI50 (HT-29 [18]) was < 0.01 µM. The TGI (HT-29 [19]) was 23.2 µM, the CC50 (K562 [20]) was > 100 µM and the Activity (Jurkat [21]) was 7.5%. It also gave an Activity (Jurkat [22]) of 8.7%, an Activity (Jurkat [23]) of 7.3% and an Activity (Jurkat [24]) of 8.9%. The Activity (Jurkat [25]) was 11.2%, the Activity (Jurkat [26]) was 20.1% and the Activity (Jurkat [27]) was 8.7%. It also gave an Activity (Jurkat [28]) of 17.3%, an IC50 (Jurkat [29]) of 13.2 µM and a TGI (KM12 [30]) of 17.9 µM. For the same compound, the TGI (K562 [31]) was 100 µM, the GI50 (KM12 [32]) was < 0.01 µM and the CC50 (KM12 [33]) was > 100 µM. The GI50 (MOLT-4) was < 0.01 µM, the GI50 (LOX IMVI [34]) was 0.0191 µM and the LC50 (LOX IMVI [35]) was > 100 µM.
